# Reference: ChEMBL document CHEMBL4396885, “Thioether-based 2-aminobenzamide derivatives: Novel HDAC inhibitors with potent in vitro and in vivo antitumor activity” (Eur J Med Chem, 2019)
# Columns and labels:
# HeLa [1] = assay: Antiproliferative activity against human HeLa cells assessed as growth inhibition at 2 uM after 72 hrs by CCK-8 assay relative to control; assay type: functional; settings: read-out: GI
# HCT-116 = assay: Antiproliferative activity against human HCT116 cells assessed as growth inhibition at 8 uM after 72 hrs by CCK-8 assay relative to control; assay type: functional; settings: HCT-116, 72 h, read-out: GI
# [2] = Half life in ICR mouse at 4 mg/kg, iv after 0.08 to 24 hrs by LC-MS/MS analysis; assay type: ADME, organism-based; settings: in vivo
# How it was run: (§1)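 Male ICR mice (29.7~37.4 g), single iv dose 4 mg/kg in DMSO:40% SBE-β-CD 20:80 (v/v). Retro-orbital blood at 0.08–24 h into EDTA-K2 tubes; plasma protein-precipitated with acetonitrile containing internal standards, analysed by LC-MS/MS; n=3 per time point; noncompartmental analysis.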
# A549 [3] = assay: Induction of apoptosis in human A549 cells assessed as early apoptotic cells at 1 uM after 48 hrs by Annexin V-FITC/propidium iodide staining based flow cytometry (reference value: 1.19%); assay type: functional
# How it was run: (§2)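 A549 seeded 4×10⁶ cells/well, dosed after 12 h with compound at various concentrations, harvested after 48 h. Resuspended in annexin-binding buffer, stained with Annexin V-FITC and propidium iodide for 15 min in the dark, analysed by flow cytometry; means of three separate experiments.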
# Histone deacetylase = assay: Inhibition of HDAC in human HeLa cell nuclear extract assessed as decrease in deacetylation of FLUOR DE LYS Green substrate preincubated for 10 mins followed by substrate addition and measured after 30 mins by fluorescence based assay; assay type: cell-free
# A549 [4] = assay: Cell cycle arrest in human A549 cells assessed as accumulation of cells at S phase at 0.5 uM after 48 hrs by propidium iodide staining-based flow cytometry (reference value: 12.83%); assay type: functional
# A549 [5] = assay: Induction of apoptosis in human A549 cells assessed as late apoptotic cells at 2 uM after 48 hrs by Annexin V-FITC/propidium iodide staining based flow cytometry (reference value: 0.637%); assay type: functional; how it was run: as §2
# A549 [6] = assay: Induction of apoptosis in human A549 cells assessed as late apoptotic cells at 1 uM after 48 hrs by Annexin V-FITC/propidium iodide staining based flow cytometry (reference value: 0.637%); assay type: functional; how it was run: as §2
# [7] = Volume of distribution at steady state n ICR mouse at 4 mg/kg, iv after 0.08 to 24 hrs by LC-MS/MS analysis; assay type: ADME, organism-based; settings: in vivo, read-out: Vdss; how it was run: as §1
# A549 [8] = assay: Induction of apoptosis in human A549 cells assessed as early apoptotic cells at 2 uM after 48 hrs by Annexin V-FITC/propidium iodide staining based flow cytometry (reference value: 1.19%); assay type: functional; how it was run: as §2
# A549 [9] = assay: Induction of apoptosis in human A549 cells after 48 hrs by Annexin V-FITC/propidium iodide staining based flow cytometry; assay type: functional, cell-based; how it was run: as §2
# HeLa [10] = assay: Antiproliferative activity against human HeLa cells assessed as growth inhibition at 8 uM after 72 hrs by CCK-8 assay relative to control; assay type: functional; settings: read-out: GI
# A549 [11] = assay: Cell cycle arrest in human A549 cells assessed as accumulation of cells at G0/G1 phase at 1 uM after 48 hrs by propidium iodide staining-based flow cytometry (reference value: 73.35%); assay type: functional
# Histone deacetylase 8 = target: T1, Histone deacetylase 8 (Homo sapiens, UniProt Q9BY41); assay: Inhibition of recombinant human HDAC8 assessed as decrease in deacetylation of FLUOR DE LYS substrate preincubated for 10 mins followed by substrate addition and measured after 30 mins by fluorescence based assay
# T1 sequence (Q9BY41 whole entry): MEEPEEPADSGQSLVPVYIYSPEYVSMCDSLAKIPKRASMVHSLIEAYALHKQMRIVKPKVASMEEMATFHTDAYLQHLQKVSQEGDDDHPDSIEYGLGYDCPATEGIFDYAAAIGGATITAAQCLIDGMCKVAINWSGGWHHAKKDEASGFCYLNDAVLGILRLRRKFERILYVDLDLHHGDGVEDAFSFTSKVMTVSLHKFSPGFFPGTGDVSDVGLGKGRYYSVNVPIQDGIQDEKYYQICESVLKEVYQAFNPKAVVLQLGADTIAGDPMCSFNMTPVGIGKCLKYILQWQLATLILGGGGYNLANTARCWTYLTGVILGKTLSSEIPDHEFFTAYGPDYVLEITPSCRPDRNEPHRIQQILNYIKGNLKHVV
# A549 [12] = assay: Antitumor activity against human A549 cells xenografted in Balb/c nude mouse assessed as tumor growth inhibition at 25 mg/kg, ip administered twice per day for 21 days relative to control; assay type: functional; settings: 504 h, read-out: TGI
# How it was run: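 Female BALB/c nude mice, 5–6 weeks, implanted s.c. in right axilla with 3×10⁶ A549 cells; randomized at ~95 mm³ tumor volume, 4 per group. Dosed ip 25 mg/kg twice daily for 21 days; vehicle controls got DMA & 5% Solutol HS-15 (5:95). Tumor size (V=length×width²/2) and body weight measured every 3 days; TGI from volume change relative to control.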
compound,measurement,setting,value
COc1ccc(SCc2ccc(C(=O)Nc3ccccc3N)cc2)cc1,inhibition of growth at 2 µM,HeLa [1],35%
same,inhibition of growth at 8 µM,HCT-116,90.1%
same,half-life,[2],2.24 h
same,Activity,A549 [3],19.8%
same,IC50,Histone deacetylase,> 32 µM
same,Activity,A549 [4],17.55%
same,Activity,A549 [5],26.6%
same,Activity,A549 [6],10.8%
same,Vd,[7],1.74 L/kg
same,Activity,A549 [8],5.65%
same,Activity,A549 [9],Dose-dependent effect
same,inhibition of growth at 8 µM,HeLa [10],79.7%
same,Activity,A549 [11],41.07%
same,IC50,Histone deacetylase 8,> 32 µM
same,inhibition in vivo at 25 mg/kg,A549 [12],57.9%
CCc1ccc(SCc2ccc(C(=O)Nc3ccccc3N)cc2)cc1,inhibition of growth at 2 µM,HeLa [1],30.8%
same,inhibition of growth at 8 µM,HCT-116,79.1%
same,half-life,[2],2.59 h
same,Activity,A549 [3],6.52%
same,IC50,Histone deacetylase,> 32 µM
same,Activity,A549 [4],12.56%
same,Activity,A549 [5],16.7%
same,Activity,A549 [6],14.6%
same,Vd,[7],3.46 L/kg
same,Activity,A549 [8],6.55%
same,Activity,A549 [9],Dose-dependent effect
same,inhibition of growth at 8 µM,HeLa [10],71%
same,Activity,A549 [11],30.39%
same,IC50,Histone deacetylase 8,> 32 µM
same,inhibition in vivo at 25 mg/kg,A549 [12],62.7%
